Activity calls are given as the source filed them. The calls are words filed in the database; no cut-off is given here.
Key:
Type in all cases: functional
Leishmania donovani [1] = test: Antileishmanial activity against Leishmania donovani MHOM/IN/Dd8 promastigotes assessed as inhibition of parasitic growth at 5 ug/ml after 72 hrs by luciferase activity-based luminescence assay
Outline: (§1)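 Late-log luciferase-transfected L. donovani promastigotes (kept at 25 ± 1 °C in medium 199 + 10% FCS under G418) seeded at 5 × 10⁵ per well in medium 199; exposed 72 h to serial dilutions of compound in DMSO, with parallel DMSO dilutions as controls. Aliquot mixed 1:1 with Steady-Glo reagent; luminescence read as RLU and growth inhibition derived from luciferase signal.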

Leishmania donovani [2] = test: Antileishmanial activity against Leishmania donovani MHOM/IN/Dd8 promastigotes assessed as inhibition of parasitic growth at 2 ug/ml after 72 hrs by luciferase activity-based luminescence assay; outline: as §1
Leishmania donovani [3] = test: Antileishmanial activity against Leishmania donovani MHOM/IN/Dd8 amastigotes infected in mouse J774A.1 cells assessed as inhibition of parasitic growth at 5 ug/ml after 24 hrs by luciferase activity-based luminescence assay; conditions: for Percent inhibition of intracellular amastigote growth at 5 µg/mL: J774.A1, 24 h, read-out: INH
Outline: (§2)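 Macrophages seeded 5 × 10⁴ per well in RPMI-1640 + 10% FCS, 37 °C, CO₂; after 24 h infected with stationary-phase luciferase-expressing promastigotes (2.5 × 10⁵ per well) that transform to amastigotes. Medium replaced with compound in complete medium, incubated 37 °C for 24 h or more; then PBS added, mixed 1:1 with Steady-Glo, shaken 1–2 min, luminescence read to give growth inhibition.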

Leishmania donovani [4] = test: Antileishmanial activity against Leishmania donovani MHOM/IN/Dd8 amastigotes infected in mouse J774A.1 cells assessed as inhibition of parasitic growth at 2 ug/ml after 24 hrs by luciferase activity-based luminescence assay; conditions: for percent inhibition of intracellular amastigote growth at 2 µg/mL: J774.A1, 24 h, read-out: INH; outline: as §2

CC1=CCCC(C)(C)C1CCC(=O)/C=C/c1ccccc1[N+](=O)[O-] (configuration not stated)
inhibition at 5 µg/mL (Leishmania donovani [1]): 53%
inhibition at 2 µg/mL (Leishmania donovani [2]): 34%
Activity (Leishmania donovani [3]): inactive
Activity (Leishmania donovani [4]): inactive

CC1=CCCC(C)(C)C1CCC(=O)/C=C/c1cccc([N+](=O)[O-])c1 (configuration not stated)
inhibition at 5 µg/mL (Leishmania donovani [1]): 99%
inhibition at 2 µg/mL (Leishmania donovani [2]): 98%
Percent inhibition of intracellular amastigote growth at 5 µg/mL (Leishmania donovani [3]): 65%

CC1=CCCC(C)(C)C1CCC(=O)/C=C/c1ccc(Cl)cc1 (configuration not stated)
inhibition at 5 µg/mL (Leishmania donovani [1]): 100%
inhibition at 2 µg/mL (Leishmania donovani [2]): 100%
Percent inhibition of intracellular amastigote growth at 5 µg/mL (Leishmania donovani [3]): 93%
percent inhibition of intracellular amastigote growth at 2 µg/mL (Leishmania donovani [4]): 88%

COc1ccc(/C=C/C(=O)CCC2C(C)=CCCC2(C)C)cc1OC (configuration not stated)
inhibition at 5 µg/mL (Leishmania donovani [1]): 100%
inhibition at 2 µg/mL (Leishmania donovani [2]): 100%
Percent inhibition of intracellular amastigote growth at 5 µg/mL (Leishmania donovani [3]): 95%
percent inhibition of intracellular amastigote growth at 2 µg/mL (Leishmania donovani [4]): 79%

CC1=CCCC(C)(C)C1CCC(=O)/C=C/c1ccc([N+](=O)[O-])cc1 (configuration not stated)
inhibition at 5 µg/mL (Leishmania donovani [1]): 99%
inhibition at 2 µg/mL (Leishmania donovani [2]): 95%
Percent inhibition of intracellular amastigote growth at 5 µg/mL (Leishmania donovani [3]): 80%
percent inhibition of intracellular amastigote growth at 2 µg/mL (Leishmania donovani [4]): 74%

CC1=CCCC(C)(C)C1CCC(=O)/C=C/c1ccc(O)cc1 (configuration not stated)
inhibition at 5 µg/mL (Leishmania donovani [1]): 100%
inhibition at 2 µg/mL (Leishmania donovani [2]): 76%
Activity (Leishmania donovani [3]): inactive
Activity (Leishmania donovani [4]): inactive

CC1=CCCC(C)(C)C1CCC(=O)/C=C/c1ccc(CO)o1 (configuration not stated)
inhibition at 5 µg/mL (Leishmania donovani [1]): 93%
inhibition at 2 µg/mL (Leishmania donovani [2]): 65%
Activity (Leishmania donovani [3]): inactive
Activity (Leishmania donovani [4]): inactive

CC1=CCCC(C)(C)C1CCC(=O)/C=C/c1ccc(OCc2ccccc2)cc1 (configuration not stated)
inhibition at 5 µg/mL (Leishmania donovani [1]): 100%
inhibition at 2 µg/mL (Leishmania donovani [2]): 61%
Activity (Leishmania donovani [3]): inactive

COc1cc(/C=C/C(=O)CCC2C(C)=CCCC2(C)C)cc(OC)c1OC (configuration not stated)
inhibition at 5 µg/mL (Leishmania donovani [1]): 90%
inhibition at 2 µg/mL (Leishmania donovani [2]): 50%
Activity (Leishmania donovani [3]): inactive
Activity (Leishmania donovani [4]): inactive

COc1ccc(/C=C/C(=O)CCC2C(C)=CCCC2(C)C)cc1 (configuration not stated)
inhibition at 5 µg/mL (Leishmania donovani [1]): 98%
inhibition at 2 µg/mL (Leishmania donovani [2]): 98%
Percent inhibition of intracellular amastigote growth at 5 µg/mL (Leishmania donovani [3]): 81%
percent inhibition of intracellular amastigote growth at 2 µg/mL (Leishmania donovani [4]): 40%

CC1=CCCC(C)(C)C1CCC(=O)/C=C/c1cccnc1 (configuration not stated)
inhibition at 5 µg/mL (Leishmania donovani [1]): 100%
inhibition at 2 µg/mL (Leishmania donovani [2]): 100%
Percent inhibition of intracellular amastigote growth at 5 µg/mL (Leishmania donovani [3]): 92%
percent inhibition of intracellular amastigote growth at 2 µg/mL (Leishmania donovani [4]): 33%

Source: ChEMBL document CHEMBL1154441, “Chemotherapy of leishmaniasis part-VIII: synthesis and bioevaluation of novel chalcones” (2008)
